We go through 21 compounds from ChEMBL document CHEMBL1140331, “Iterative approach to the discovery of novel degarelix analogues: substitutions at positions 3, 7, and 8. Part II” (J Med Chem, 2005).

This assay deals with T1, Gonadotropin-releasing hormone receptor (Homo sapiens, UniProt P30968).
T1 sequence (P30968 whole entry): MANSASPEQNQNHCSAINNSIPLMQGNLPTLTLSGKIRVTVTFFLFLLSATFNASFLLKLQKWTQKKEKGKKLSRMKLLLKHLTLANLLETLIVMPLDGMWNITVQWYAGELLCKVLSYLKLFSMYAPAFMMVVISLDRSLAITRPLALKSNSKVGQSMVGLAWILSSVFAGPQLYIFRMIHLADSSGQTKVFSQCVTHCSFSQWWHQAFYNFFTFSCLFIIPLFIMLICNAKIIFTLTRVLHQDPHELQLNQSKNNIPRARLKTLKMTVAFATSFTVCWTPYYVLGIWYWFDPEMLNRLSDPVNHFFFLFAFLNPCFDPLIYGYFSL
Description: Antagonism of GnRH response in HEK293 cells expressing human GnRH receptor. The format is functional, cell-based. The method, boiled down:
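HEK293 cells stably carrying cloned human GnRH receptor and luciferase reporter under LH α-subunit promoter; cultured in phenol red-free DMEM, 10% FBS, G418 0.4 mg/mL; plated 5×10^4 cells/well, overnight 37 °C. Compound (11 half-log concentrations, duplicate, 1% DMSO) preincubated 10 min, then GnRH 1 nM final, ≥5 h; luminescence read; % of control cps (blank-subtracted) gives IC50.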

Where a SMILES comes first, the peptide text is derived from it. [ ]: non-standard residue; d: D form. The star is where a group is joined. dPhe(4-NHCONH2) = NC(=O)Nc1ccc(C[C@@H](N)C(=O)O)cc1; Dihydroorotyl(S) = O=C1C[C@@H](C(=O)*)NC(=O)N1; dPhe(4-Cl) = N[C@H](Cc1ccc(Cl)cc1)C(=O)O; Phe(4-NH2) = Nc1ccc(C[C@H](N)C(=O)O)cc1; d2Nal = N[C@H](Cc1ccc2ccccc2c1)C(=O)O; Lys(iPr) = CC(C)NCCCC[C@H](N)C(=O)O; d3Pal = N[C@H](Cc1cccnc1)C(=O)O

The IC50 is the midpoint of a concentration-inhibition curve. A low value points to higher potency. In the case of `CC(=O)N[C@H](Cc1ccc2ccccc2c1)C(=O)N[C@H](Cc1ccc(Cl)cc1)C(=O)N[C@H](Cc1cccnc1)C(=O)N[C@@H](CO)C(=O)N[C@@H](Cc1ccc(NC(=O)[C@@H]2CC(=O)NC(=O)N2)cc1)C(=O)N[C@H](Cc1ccc(NC(N)=O)cc1)C(=O)N[C@@H](CC(C)C)C(=O)N[C@@H](CN[C@H](C(=O)O)C1CCCCC1)C(=O)N1CCC[C@H]1C(=O)N[C@H](C)C(N)=O`, inhibition (hek293) was half-maximal at 2.01 nM (IC50).

`C#CC[C@H](NC(=O)[C@@H](Cc1ccc(NC(N)=O)cc1)NC(=O)[C@H](Cc1ccc(NC(=O)[C@@H]2CC(=O)NC(=O)N2)cc1)NC(=O)[C@H](CO)NC(=O)[C@@H](Cc1cccnc1)NC(=O)[C@@H](Cc1ccc(Cl)cc1)NC(=O)[C@@H](Cc1ccc2ccccc2c1)NC(C)=O)C(=O)N[C@@H](CCCCNC(C)C)C(=O)N1CCC[C@H]1C(=O)N[C@H](C)C(N)=O` displayed a half-inhibitory concentration (IC50) of 2.11 nM.

Regarding `CC(=O)N[C@H](Cc1ccc2ccccc2c1)C(=O)N[C@H](Cc1ccc(Cl)cc1)C(=O)N[C@H](Cc1cccnc1)C(=O)N[C@@H](CO)C(=O)N[C@@H](Cc1ccc(NC(=O)[C@@H]2CC(=O)NC(=O)N2)cc1)C(=O)N[C@H](Cc1ccc(NC(N)=O)cc1)C(=O)N[C@@H](Cc1c[nH]cn1)C(=O)N[C@@H](CCCCNC(C)C)C(=O)N1CCC[C@H]1C(=O)N[C@H](C)C(N)=O`, 10.6 nM corresponded to half-maximal inhibition (IC50).

With `CC(=O)N[C@H](Cc1ccc2ccccc2c1)C(=O)N[C@H](Cc1ccc(Cl)cc1)C(=O)N[C@H](Cc1cccnc1)C(=O)N[C@@H](CO)C(=O)N[C@@H](Cc1ccc(NC(=O)[C@@H]2CC(=O)NC(=O)N2)cc1)C(=O)N[C@H](Cc1ccc(NC(N)=O)cc1)C(=O)N[C@@H](CC(C)C)C(=O)N[C@@H](CCCNC(C)C)C(=O)N1CCC[C@H]1C(=O)N[C@H](C)C(N)=O`, 1.72 nM corresponded to half-maximal inhibition (IC50).

In turn, `CC(=O)N[C@H](Cc1ccc2ccccc2c1)C(=O)N[C@H](Cc1ccc(Cl)cc1)C(=O)N[C@H](Cc1cccnc1)C(=O)N[C@@H](CO)C(=O)N[C@@H](Cc1ccc(NC(=O)[C@@H]2CC(=O)NC(=O)N2)cc1)C(=O)N[C@H](Cc1ccc(NC(N)=O)cc1)C(=O)N(C)[C@@H](CC(C)C)C(=O)N[C@@H](CCCCNC(C)C)C(=O)N1CCC[C@H]1C(=O)N[C@H](C)C(N)=O` showed a half-inhibitory concentration (IC50) of 1.47 nM.

`CC(=O)N[C@H](Cc1ccc2ccccc2c1)C(=O)N[C@H](Cc1ccc(Cl)cc1)C(=O)N[C@H](CN(Cc1ccccn1)Cc1ccccn1)C(=O)N[C@@H](CO)C(=O)N[C@@H](Cc1ccc(NC(=O)[C@@H]2CC(=O)NC(=O)N2)cc1)C(=O)N[C@H](Cc1ccc(NC(N)=O)cc1)C(=O)N[C@@H](CC(C)C)C(=O)N[C@@H](CCCCNC(C)C)C(=O)N1CCC[C@H]1C(=O)N[C@H](C)C(N)=O` showed a concentration for half-maximal inhibition (IC50) (hek293) of 5.31 nM.

Regarding `CC(=O)N[C@H](Cc1ccc2ccccc2c1)C(=O)N[C@H](Cc1ccc(Cl)cc1)C(=O)N[C@H](Cc1cccnc1)C(=O)N[C@@H](CO)C(=O)N[C@@H](Cc1ccc(NC(=O)[C@@H]2CC(=O)NC(=O)N2)cc1)C(=O)N[C@H](Cc1ccc(NC(N)=O)cc1)C(=O)N[C@@H](CC(C)C)C(=O)N(C)[C@@H](CCCCNC(C)C)C(=O)N1CCC[C@H]1C(=O)N[C@H](C)C(N)=O`, it took 52.2 nM to reach half-maximal inhibition (IC50).

As for `CC(=O)N[C@H](Cc1ccc2ccccc2c1)C(=O)N[C@H](Cc1ccc(Cl)cc1)C(=O)N[C@@H](Cc1cccnc1)C(=O)N[C@@H](CO)C(=O)N[C@@H](Cc1ccc(NC(=O)[C@@H]2CC(=O)NC(=O)N2)cc1)C(=O)N[C@@H](Cc1ccc(NC(N)=O)cc1)C(=O)N[C@@H](CC(C)C)C(=O)N[C@@H](CCNC(C(=O)O)C1CCCCC1)C(=O)N1CCC[C@H]1C(=O)N[C@H](C)C(N)=O` (stereo partly specified), it took 1.77 nM to reach half-maximal inhibition (hek293) (IC50).

The compound `CNC(=O)C[C@H](NC(=O)[C@@H](Cc1ccc(NC(N)=O)cc1)NC(=O)[C@H](Cc1ccc(NC(=O)[C@@H]2CC(=O)NC(=O)N2)cc1)NC(=O)[C@H](CO)NC(=O)[C@@H](Cc1cccnc1)NC(=O)[C@@H](Cc1ccc(Cl)cc1)NC(=O)[C@@H](Cc1ccc2ccccc2c1)NC(C)=O)C(=O)N[C@@H](CCCCNC(C)C)C(=O)N1CCC[C@H]1C(=O)N[C@H](C)C(N)=O` displayed an IC50 of 25.8 nM.

For `CC(=O)N[C@H](Cc1ccc2ccccc2c1)C(=O)N[C@H](Cc1ccc(Cl)cc1)C(=O)N[C@H](Cc1cccnc1)C(=O)N[C@@H](CO)C(=O)N[C@@H](Cc1ccc(NC(=O)[C@@H]2CC(=O)NC(=O)N2)cc1)C(=O)N[C@H](Cc1ccc(NC(N)=O)cc1)C(=O)N[C@@H](CC(C)C)C(=O)N[C@@H](CCCCNC1CCCCC1)C(=O)N1CCC[C@H]1C(=O)N[C@H](C)C(N)=O`, half-maximal inhibition (IC50) required 1.5 nM.

The compound `CC(=O)N[C@H](Cc1ccc2ccccc2c1)C(=O)N[C@H](Cc1ccc(Cl)cc1)C(=O)N[C@H](Cc1cccnc1)C(=O)N[C@@H](CO)C(=O)N[C@@H](Cc1ccc(NC(=O)[C@@H]2CC(=O)NC(=O)N2)cc1)C(=O)N[C@H](Cc1ccc(NC(N)=O)cc1)C(=O)N[C@@H](CC(=O)N(C)C)C(=O)N[C@@H](CCCCNC(C)C)C(=O)N1CCC[C@H]1C(=O)N[C@H](C)C(N)=O` returned an IC50 of 48.9 nM.

For `CC(=O)N[C@H](Cc1ccc2ccccc2c1)C(=O)N[C@H](Cc1ccc(Cl)cc1)C(=O)N[C@H](Cc1cccnc1)C(=O)N[C@@H](CO)C(=O)N[C@@H](Cc1ccc(NC(=O)[C@@H]2CC(=O)NC(=O)N2)cc1)C(=O)N[C@H](Cc1ccc(NC(N)=O)cc1)C(=O)N[C@@H](CC(C)C)C(=O)N[C@@H](CCCNC(=O)CNC(C)C)C(=O)N1CCC[C@H]1C(=O)N[C@H](C)C(N)=O`, the IC50 worked out at 1.38 nM.

Take `CC(=O)N[C@H](Cc1ccc2ccccc2c1)C(=O)N[C@H](Cc1ccc(Cl)cc1)C(=O)N[C@H](Cc1cccnc1)C(=O)N[C@@H](CO)C(=O)N[C@@H](Cc1ccc(NC(=O)[C@@H]2CC(=O)NC(=O)N2)cc1)C(=O)N[C@H](Cc1ccc(NC(N)=O)cc1)C(=O)N[C@@H](CS)C(=O)N[C@@H](CCCCNC(C)C)C(=O)N1CCC[C@H]1C(=O)N[C@H](C)C(N)=O`: the concentration for half-maximal inhibition (IC50) is 178 nM.

In the case of `CC(=O)N[C@H](Cc1ccc2ccccc2c1)C(=O)N[C@H](Cc1ccc(Cl)cc1)C(=O)N[C@H](Cc1cccnc1)C(=O)N[C@@H](CO)C(=O)N[C@@H](Cc1ccc(NC(=O)[C@@H]2CC(=O)NC(=O)N2)cc1)C(=O)N(C)[C@H](Cc1ccc(NC(N)=O)cc1)C(=O)N[C@@H](CC(C)C)C(=O)N[C@@H](CCCCNC(C)C)C(=O)N1CCC[C@H]1C(=O)N[C@H](C)C(N)=O`, the half-inhibitory concentration (IC50) was determined as 1.85 nM.

The compound `CC(=O)N[C@H](Cc1ccc2ccccc2c1)C(=O)N[C@H](Cc1ccc(Cl)cc1)C(=O)N[C@H](CCNCc1ccccn1)C(=O)N[C@@H](CO)C(=O)N[C@@H](Cc1ccc(NC(=O)[C@@H]2CC(=O)NC(=O)N2)cc1)C(=O)N[C@H](Cc1ccc(NC(N)=O)cc1)C(=O)N[C@@H](CC(C)C)C(=O)N[C@@H](CCCCNC(C)C)C(=O)N1CCC[C@H]1C(=O)N[C@H](C)C(N)=O` registered an IC50 (hek293) of 3.79 nM.

Turning to `CC(=O)N[C@H](Cc1ccc2ccccc2c1)C(=O)N[C@H](Cc1ccc(Cl)cc1)C(=O)N[C@H](CNCc1ccccn1)C(=O)N[C@@H](CO)C(=O)N[C@@H](Cc1ccc(NC(=O)[C@@H]2CC(=O)NC(=O)N2)cc1)C(=O)N[C@H](Cc1ccc(NC(N)=O)cc1)C(=O)N[C@@H](CC(C)C)C(=O)N[C@@H](CCCCNC(C)C)C(=O)N1CCC[C@H]1C(=O)N[C@H](C)C(N)=O`, half-maximal inhibition (IC50) required 2.71 nM.

For the setting “hek293”, `CC(=O)N[C@H](Cc1ccc2ccccc2c1)C(=O)N[C@H](Cc1ccc(Cl)cc1)C(=O)N[C@@H](Cc1cccnc1)C(=O)N[C@@H](CO)C(=O)N[C@@H](Cc1ccc(NC(=O)[C@@H]2CC(=O)NC(=O)N2)cc1)C(=O)N[C@@H](Cc1ccc(NC(N)=O)cc1)C(=O)N[C@@H](CC(C)C)C(=O)N[C@@H](CCCNC(=O)[C@H]1CC(=O)NC(=O)N1)C(=O)N1CCC[C@H]1C(=O)N[C@H](C)C(N)=O` had a concentration for half-maximal inhibition (IC50) of 1.77 nM.

In the case of `CC(=O)N[C@H](Cc1ccc2ccccc2c1)C(=O)N[C@H](Cc1ccc(Cl)cc1)C(=O)N[C@H](Cc1cccnc1)C(=O)N[C@@H](CO)C(=O)N[C@@H](Cc1ccc(NC(=O)[C@@H]2CC(=O)NC(=O)N2)cc1)C(=O)N[C@H](Cc1ccc(NC(N)=O)cc1)C(=O)N[C@@H](CC(N)=O)C(=O)N[C@@H](CCCCNC(C)C)C(=O)N1CCC[C@H]1C(=O)N[C@H](C)C(N)=O`, half-maximal inhibition (IC50) required 9.18 nM.

Regarding `CC(=O)N[C@H](Cc1ccc2ccccc2c1)C(=O)N[C@H](Cc1ccc(Cl)cc1)C(=O)N[C@H](Cc1cccnc1)C(=O)N[C@@H](CO)C(=O)N[C@@H](Cc1ccc(NC(=O)[C@@H]2CC(=O)NC(=O)N2)cc1)C(=O)N[C@H](Cc1ccc(NC(N)=O)cc1)C(=O)N[C@@H](Cc1ccc(O)cc1)C(=O)N[C@@H](CCCCNC(C)C)C(=O)N1CCC[C@H]1C(=O)N[C@H](C)C(N)=O`, the midpoint of inhibition, the IC50, lay at 2.85 nM.

Compound `CC(=O)N[C@H](Cc1ccc2ccccc2c1)C(=O)N[C@H](Cc1ccc(Cl)cc1)C(=O)N[C@H](Cc1cccnc1)C(=O)N[C@@H](CO)C(=O)N[C@@H](Cc1ccc(NC(=O)[C@@H]2CC(=O)NC(=O)N2)cc1)C(=O)N[C@H](Cc1ccc(NC(N)=O)cc1)C(=O)N[C@@H](CC(C)C)C(=O)N[C@@H](CNC(=O)CCNC(C)C)C(=O)N1CCC[C@H]1C(=O)N[C@H](C)C(N)=O` returned an IC50 of 1.98 nM.

As for `CC(=O)N[C@H](Cc1ccc2ccccc2c1)C(=O)N[C@H](Cc1ccc(Cl)cc1)C(=O)N[C@H](Cc1cccnc1)C(=O)N[C@@H](CO)C(=O)N[C@@H](Cc1ccc(NC(=O)[C@@H]2CC(=O)NC(=O)N2)cc1)C(=O)N[C@H](Cc1ccc(NC(N)=O)cc1)C(=O)N[C@@H](CC(C)C)C(=O)N[C@@H](CCCCNC(C)C)C(=O)N1CCC[C@H]1C(=O)N[C@H](C)C(N)=O` [DEGARELIX] (Ac-[d2Nal][dPhe(4-Cl)][d3Pal]S[Phe(4-NH2)](Dihydroorotyl(S))[dPhe(4-NHCONH2)]L[Lys(iPr)]P[dA]-NH2), the concentration for half-maximal inhibition (IC50) was found to be 1.64 nM.
